Results taken from PubChem BioAssay.
Calls of active or inactive are those of the source.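 Rule for the calls, unless noted: active = viability loss from added drug above about 55%, and viability with drug at most 40%, in both replicates (limit read from the data, passing the limit was not always enough); inconclusive = both conditions met in only one replicate; inactive = neither replicate meets both conditions.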

Tests used:
[1] = Her2 expression decrease, cell viability multiplex – SKBR3 breast tumor cells, AlphaScreen, ATP viability, primary screen (AID 461;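 active = Her2 level under about 52% in both replicate screens, with viability over 70% of control, limit read from the data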;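 for Her2 level: lower value means less Her2 protein in the cells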;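 for viability: percent of carrier control wells set as 100% viability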); settings: SKBR3 Her2 protein level, 18-24 h, measured here: SKBR3 viability, ATP luminescence, at 10 µM
[2] = target: Receptor tyrosine-protein kinase erbB-2 (Homo sapiens) (UniProt P04626); assay: as above; settings: 18-24 h, at 10 µM, stronger effect = lower value
Chain of Receptor tyrosine-protein kinase erbB-2 (Homo sapiens) (P04626 whole entry, looked up): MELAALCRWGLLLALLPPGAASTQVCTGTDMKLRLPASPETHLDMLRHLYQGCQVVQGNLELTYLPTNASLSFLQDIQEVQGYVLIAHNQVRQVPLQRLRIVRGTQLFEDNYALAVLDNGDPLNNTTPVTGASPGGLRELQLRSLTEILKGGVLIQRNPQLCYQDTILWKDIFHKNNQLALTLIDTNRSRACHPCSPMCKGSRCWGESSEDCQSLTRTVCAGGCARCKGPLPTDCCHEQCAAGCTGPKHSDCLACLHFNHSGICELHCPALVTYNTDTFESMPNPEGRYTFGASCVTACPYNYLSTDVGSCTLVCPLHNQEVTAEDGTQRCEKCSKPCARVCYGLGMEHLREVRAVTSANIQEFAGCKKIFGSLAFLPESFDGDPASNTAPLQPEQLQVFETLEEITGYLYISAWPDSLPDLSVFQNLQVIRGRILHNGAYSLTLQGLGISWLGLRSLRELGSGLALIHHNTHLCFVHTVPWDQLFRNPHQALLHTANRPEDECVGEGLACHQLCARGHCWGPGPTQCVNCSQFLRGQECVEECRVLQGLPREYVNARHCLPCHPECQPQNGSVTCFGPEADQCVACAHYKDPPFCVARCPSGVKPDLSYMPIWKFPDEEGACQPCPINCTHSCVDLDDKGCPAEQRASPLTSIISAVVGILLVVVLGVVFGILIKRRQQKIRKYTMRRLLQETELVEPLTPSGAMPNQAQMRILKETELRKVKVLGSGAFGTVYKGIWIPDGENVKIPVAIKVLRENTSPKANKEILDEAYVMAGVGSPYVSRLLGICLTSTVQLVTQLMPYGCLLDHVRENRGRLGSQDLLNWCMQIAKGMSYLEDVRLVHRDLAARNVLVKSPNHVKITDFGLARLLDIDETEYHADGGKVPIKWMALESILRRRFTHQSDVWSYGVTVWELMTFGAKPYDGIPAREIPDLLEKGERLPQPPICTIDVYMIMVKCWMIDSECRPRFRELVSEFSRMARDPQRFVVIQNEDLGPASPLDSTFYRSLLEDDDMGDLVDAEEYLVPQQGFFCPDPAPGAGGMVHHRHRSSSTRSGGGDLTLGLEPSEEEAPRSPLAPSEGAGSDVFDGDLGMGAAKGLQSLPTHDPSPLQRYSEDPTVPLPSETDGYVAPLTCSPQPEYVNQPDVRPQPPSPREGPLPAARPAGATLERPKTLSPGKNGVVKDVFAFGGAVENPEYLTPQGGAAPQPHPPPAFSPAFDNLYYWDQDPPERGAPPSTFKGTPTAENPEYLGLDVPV

[3] = reduced viability of SK-BR-3 breast cancer cells – cell-based, 24 h, human, pilot screen (AID 572;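 active = viability at or below 10% of carrier control in both of two separate runs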;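 note: compound exposure lasted between 18 and 24 h rather than exactly 24 h; 100% = carrier-treated control wells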); settings: SK-BR-3 viability, CellTiter-Glo luminescence, at 10 µM, stronger effect = lower value
[4] = HUVEC growth inhibition – cell-based, human, primary screen (AID 575;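 active = viability at or below 30% in both replicate assays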;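 note: 100% = median of untreated cell wells with 0.1% DMSO on each plate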); settings: HUVEC proliferation, CellTiter-Glo luminescence, 72 h; at 10 µM; stronger effect = lower value
How it was run: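 Assay system: Primary human umbilical vein endothelial cells | Quantity: 1250 cells per well | Medium: Supplemented EBM, 2% fetal bovine serum | Detection: CellTiter-Glo luminescence measuring cellular ATP | Read-out: % viability vs DMSO wells | Plate: Collagen-coated 384-well format | Times: 72 h exposure, 37 °C, 5% CO2, 30 min RT equilibration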

[5] = H69AR cell proliferation blockers – human, duplicate replicates, primary screen (AID 580;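 active = viability at or under a set limit in both replicates, limit being median viability minus 3 SD, cut at about 48% in these data, passing the limit was not always enough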;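 note: 100% = mean luminescence of untreated wells and 0% = no signal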); settings: H69AR lung tumor cells viability, ATP luminescence, 72 h; at 10 µM; stronger effect = lower value
[6] = MRP1 drug-resistance reversers in H69AR cells – cell-based, doxorubicin co-treatment, pilot screen (AID 601); settings: CellTiter-Glo, 72 h, at 10 µM; for differential viability (reversal): stronger effect = higher value
[7] = yeast transport mutant growth inhibition pilot in 384-well plates, post-Golgi transport modulator project (AID 636; in the data active = inhibition above about 31%); settings: absorbance 615 nm, about 18 h, stronger effect = higher value
[8] = growth suppression of yeast trafficking mutant, preliminary HTS, modulators of trafficking downstream of Golgi apparatus project, 1536-format plate, OD 615 nm (AID 637; in the data active = inhibition above about 30%); settings: yeast transport mutant growth, absorbance 615 nm, 18 h; stronger effect = higher value
[9] = H69AR cells + 2 uM doxorubicin, measured here: viability with 2 uM doxorubicin, stronger effect = lower value
[10] = H69AR cells, compound alone cytotoxicity

SMILES	viability [1]	Her2 level [2]	viability [3]	viability [4]	viability [5]	differential viability (reversal) ([6]; H69AR cells + 2 uM doxorubicin)	viability [6, 9]	viability [6, 10]	inhibition [7]	inhibition [8]
CCCOc1ccc(-c2nnn(CC(=O)Nc3cccc(C(=O)OC)c3)n2)cc1	100%	98% (inactive)	100% (inactive)	64.3% (inactive)	48% (active)	-5.98% (inactive)	54%	48%	1.87% (inactive)	21.1% (inactive)
CC(=O)Nc1c2c(nn1-c1ccc(C)cc1C)CSC2	109%	113% (inactive)	109% (inactive)	101% (inactive)	90.7% (inactive)	-2.51% (inactive)	93.2%	90.7%	-1.17% (inactive)	-2.54% (inactive)
CCOCCc1nnc(NC(=O)c2ccc(OC)c(OC)c2)s1	107%	86% (inactive)	107% (inactive)	62.8% (inactive)	94.4% (inactive)	-1.97% (inactive)	96.4%	94.4%	-6.4% (inactive)	-3.39% (inactive)
CCn1ncc(Cl)c1C(=O)Nc1ccncc1	114%	94.5% (inactive)	114% (inactive)	97.5% (inactive)	98.6% (inactive)	14.8% (inactive)	83.7%	98.6%	-4.4% (inactive)	-1.97% (inactive)
O=C(CC1CCS(=O)(=O)C1)Nc1ccc[nH]c1=O (stereo not given)	102%	82.5% (inactive)	102% (inactive)	88.1% (inactive)	106% (inactive)	14.1% (inactive)	92.3%	106%	-4.74% (inactive)	-8% (inactive)
O=C(Nc1cccc(O)c1)c1ccccc1	93%	123% (inactive)	93% (inactive)	78% (inactive)	95.2% (inactive)	-7.51% (inactive)	103%	95.2%	-5% (inactive)	-7.05% (inactive)
CCOC(=O)C1=C(NC#N)OC(C)=C(C)C1c1ccc(O)cc1 (stereo not given)	92.5%	79% (inactive)	92.5% (inactive)	95.1% (inactive)	90.3% (inactive)	3.92% (inactive)	86.4%	90.3%	0.27% (inactive)	0.65% (inactive)
COC(=O)c1c(C#N)c(N)nc2c1CCC2	117%	97% (inactive)	117% (inactive)	90.6% (inactive)	93.7% (inactive)	0.57% (inactive)	93.1%	93.7%	-5.2% (inactive)	-4.13% (inactive)
O=C(CSc1nnnn1-c1ccccc1)c1cc2ccccc2oc1=O	95.5%	102% (inactive)	95.5% (inactive)	86.5% (inactive)	74.2% (inactive)	-4.18% (inactive)	78.3%	74.2%	-6.62% (inactive)	-6.83% (inactive)
CCCCn1c(SCC(=O)Nc2cc(C)on2)nnc1-c1cccnc1	96.5%	111% (inactive)	96.5% (inactive)	87.8% (inactive)	104% (inactive)	-2.12% (inactive)	106%	104%	-0.67% (inactive)	11% (inactive)
Cc1ccc(S(=O)(=O)N2CCCC2C(=O)OCc2nc3ccccc3s2)cc1 (stereo not given)	85.5%	80.5% (inactive)	85.5% (inactive)	79.7% (inactive)	99.2% (inactive)	0.14% (inactive)	99.1%	99.2%	-7.95% (inactive)	-5.4% (inactive)
COC(=O)c1[nH]c2ccccc2c1NC(=O)CN1CCC(C(N)=O)(N2CCCCC2)CC1	96%	97.5% (inactive)	96% (inactive)	101% (inactive)	93.2% (inactive)	5.43% (inactive)	87.8%	93.2%	1.58% (inactive)	0.49% (inactive)
COc1cccc(C(=O)Nc2ncc3c(n2)CC(C)CC3=O)c1 (stereo not given)	97.5%	88.5% (inactive)	97.5% (inactive)	107% (inactive)	109% (inactive)	9.34% (inactive)	100%	109%	-2.16% (inactive)	2.22% (inactive)
COc1ccc(N(C(=O)c2ccco2)C(C(=O)NC2CCCC2)c2ccc(N(C)C)cc2)cc1OC (stereo not given)	100%	123% (inactive)	100% (inactive)	91.2% (inactive)	90% (inactive)	-14.6% (inactive)	105%	90%	-1.3% (inactive)	-8.5% (inactive)
CCCn1c(N2CCN(CC(=O)Nc3ccc4c(c3)OCCO4)CC2)nc2ccccc21	88.5%	96% (inactive)	88.5% (inactive)	87.4% (inactive)	88.9% (inactive)	0.63% (inactive)	88.3%	88.9%	-6.18% (inactive)	4.59% (inactive)
CCn1cc(S(=O)(=O)CC(=O)Nc2ccc(OC)cc2)c2ccccc21	104%	88% (inactive)	104% (inactive)	105% (inactive)	91.8% (inactive)	21.4% (inactive)	70.4%	91.8%	-1.6% (inactive)	0% (inactive)
